High-throughput results deposited in PubChem by The Scripps Research Institute Molecular Screening Center.
This is a sample that favours compounds with a hit; in the whole collection about 4.7% have one here.
m5-HT2A agonist: agonists of mouse serotonin 5-HT2A receptor (HTR2A); P35363; CHO-K1 mHTR2A beta-arrestin complementation, luminescence; percent of 30 µM serotonin response; activation, % at 7.6 µM; 360,000 tested, 0.66% active;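 active = activation above a run cutoff, the mean activation of all tested compounds plus 3 SD, cut at about 14% in these data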
MC4R ag barr: human MC4R agonism via beta-arrestin. P32245. U2OS MC4R beta-arrestin complementation, luminescence; percent of melanotan II response, DMSO zero. activation, % at 8.9 µM. 360,000 tested, 0.98% active. AID 540308;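 active = activation above a per-plate cutoff, the mean activation of sample wells on that plate plus 3 SD, cut at about 8% in these data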
Target sequence (P32245 whole entry, looked up): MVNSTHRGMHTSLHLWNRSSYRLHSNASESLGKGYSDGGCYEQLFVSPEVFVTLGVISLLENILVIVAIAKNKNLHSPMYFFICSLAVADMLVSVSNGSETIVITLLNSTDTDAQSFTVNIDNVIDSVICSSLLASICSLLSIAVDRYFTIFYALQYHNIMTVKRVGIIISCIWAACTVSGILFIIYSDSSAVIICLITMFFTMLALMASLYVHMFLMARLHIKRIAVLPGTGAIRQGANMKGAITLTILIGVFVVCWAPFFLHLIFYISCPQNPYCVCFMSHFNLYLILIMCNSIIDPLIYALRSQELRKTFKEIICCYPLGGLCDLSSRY
MC4R antag cAMP: blocks human MC4R cAMP signaling. P32245. MC4R-expressing cells, MTII-stimulated cAMP, LANCE TR-FRET. inhibition, % at 6.5 µM. 360,000 tested, 0.48% active. AID 540295;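 active = inhibition above its plate's cutoff, the mean of tested wells on that plate plus 3 SD, cut at about 29% in these data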
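Assay system: U2OS cells stably expressing human melanocortin 4 receptor (MC4R) / Dosing: 6.5 µM / Timing: compound 30 min, challenge 1 h, detection 1 h / Measured by: Eu-cAMP/anti-cAMP TR-FRET, emission 671 nm / Replicates: singlicate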
AHR activator: human AHR activation | AHR-responsive luciferase reporter cells, luminescence | activation, % at 5 µM | 320,000 tested, 2.5% active | AID 2796; in the data active = activation above about 47%
GAA850 FXN act: frataxin GAA850 promoter activation | HEK293 lucGAA850 FXN promoter luciferase reporter, 24 h; percent of 10 µM SAHA response | activation, % at 6 µM | 360,000 tested, 0.56% active;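 active = activation above the average of all compounds screened plus 3 SD, cutoff fixed separately per campaign, cut at about 7.5% in these data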
Hits are given with their value.

For CCC(CC)C(=O)N(C)c1c(C)nc2c(OCc3ccc(C#N)cc3)cccn12 the results were m5-HT2A agonist inactive, MC4R ag barr inactive, MC4R antag cAMP inactive and GAA850 FXN act inactive.
Screening COc1ccc(Cl)cc1C(=O)NNC(=O)c1nn(C)c(=O)c2ccccc12 returned m5-HT2A agonist inactive, MC4R ag barr inactive, MC4R antag cAMP inactive, AHR activator 66 and GAA850 FXN act inactive.
For COc1ccc(C(=O)NC(=S)Nc2cccnc2)cc1[N+](=O)[O-] the results were m5-HT2A agonist inactive, MC4R ag barr inactive, MC4R antag cAMP inactive, AHR activator 59 and GAA850 FXN act inactive.
Screening CSc1ccccc1C(=O)NC(C)c1ccc(-n2ccnc2)cc1 (centres undefined) returned m5-HT2A agonist inactive, MC4R ag barr inactive, MC4R antag cAMP inactive, AHR activator 67 and GAA850 FXN act inactive.
N#CC(C(=O)Nc1ccccc1)=C1Nc2ccccc2N1 was read as m5-HT2A agonist inactive, MC4R ag barr inactive, MC4R antag cAMP inactive, AHR activator 78 and GAA850 FXN act inactive.
Cc1nc(-c2cccs2)ccc1C(=O)O was read as m5-HT2A agonist inactive, MC4R ag barr inactive, MC4R antag cAMP inactive, AHR activator inactive and GAA850 FXN act inactive.
For COc1cc(OC)cc(C(=O)Nc2ccc(N3CCN(C(=O)c4cccs4)CC3)cc2)c1 the results were m5-HT2A agonist inactive, MC4R ag barr inactive, MC4R antag cAMP inactive, AHR activator 53.0 and GAA850 FXN act inactive.
CC(C)(C)C(=O)Nc1cccc(-c2nc3ccccc3[nH]2)c1 was read as m5-HT2A agonist inactive, MC4R ag barr inactive, MC4R antag cAMP inactive, AHR activator 61 and GAA850 FXN act inactive.
For Cc1ccc(N=Nc2c(C)[nH]n(C(N)=S)c2=O)cc1 the results were m5-HT2A agonist inactive, MC4R ag barr inactive, MC4R antag cAMP inactive, AHR activator 51 and GAA850 FXN act inactive.
Cc1ccc(NC(=O)c2cc(N3CCOCC3)nc3ccccc23)cc1 was read as m5-HT2A agonist inactive, MC4R ag barr inactive, MC4R antag cAMP inactive, AHR activator 58 and GAA850 FXN act inactive.
`CC(C)(C)S(=O)(=O)N1Cc2cc(CO)cc(CCO)c2[C@@H]1CCO` gave m5-HT2A agonist inactive, MC4R ag barr inactive, MC4R antag cAMP inactive and GAA850 FXN act inactive.
Screening NNc1nc2ccc(F)cc2s1 returned m5-HT2A agonist inactive, MC4R ag barr inactive, MC4R antag cAMP inactive, AHR activator 76.7 and GAA850 FXN act inactive.
CCCCCCOC(=O)C[N+](C)(C)CCOC1CC2CCC1(C)C2(C)C (centres undefined) was read as m5-HT2A agonist inactive, MC4R ag barr inactive, MC4R antag cAMP inactive, AHR activator inactive and GAA850 FXN act inactive.
`CC(C)Oc1cccc(-c2cc(C(=O)NN3CCOCC3)c3ccccc3n2)c1` gave m5-HT2A agonist inactive, MC4R ag barr inactive, MC4R antag cAMP inactive, AHR activator inactive and GAA850 FXN act inactive.
Screening O=C(N/C(=C/c1ccc(Br)cc1)c1nc2ccccc2[nH]1)c1ccco1 returned m5-HT2A agonist inactive, MC4R ag barr inactive, MC4R antag cAMP inactive, AHR activator 67 and GAA850 FXN act inactive.
Screening COc1ccc(CCN2C(=O)C(Oc3ccccc3C)C2c2ccc3c(c2)OCO3)cc1 (centres undefined) returned m5-HT2A agonist inactive, MC4R ag barr inactive, MC4R antag cAMP inactive, AHR activator inactive and GAA850 FXN act inactive.
Cc1csc(=O)n1CC(=O)OCc1nnc(-c2ccc(Cl)cc2)o1 was read as m5-HT2A agonist inactive, MC4R ag barr inactive, MC4R antag cAMP inactive, AHR activator inactive and GAA850 FXN act inactive.
For Brc1csc(/C=N/Nc2nc3ccccc3s2)c1 the results were m5-HT2A agonist inactive, MC4R ag barr inactive, MC4R antag cAMP inactive, AHR activator 100 and GAA850 FXN act inactive.
For Cc1[nH]c(C)c(S(=O)(=O)N2CCN(c3cccc(Cl)c3)CC2)c1C(=O)N1CCCC1 the results were m5-HT2A agonist inactive, MC4R ag barr inactive, MC4R antag cAMP inactive, AHR activator 50 and GAA850 FXN act inactive.
For Cc1cc(OCCn2ccnc2)ccc1C(C)C the results were m5-HT2A agonist inactive, MC4R ag barr inactive, MC4R antag cAMP inactive, AHR activator 64 and GAA850 FXN act inactive.
O=C(C1=C[C@@H]2[C@H]3C(=O)N(c4ccc(Cl)cc4)C(=O)[C@H]3[C@@H](C(=O)c3ccc(Cl)cc3)N2C=C1)c1ccccc1 was read as m5-HT2A agonist inactive, MC4R ag barr inactive, MC4R antag cAMP inactive, AHR activator 50 and GAA850 FXN act inactive.
Screening CN(c1cccc(F)c1)c1cc2c(c3c1ccn3C)C1CCC2O1 (centres undefined) returned m5-HT2A agonist inactive.
COCOCCn1cc(CN2CCS(=O)(=O)N(Cc3ccc(-c4ccc(Cl)nc4)cc3)C(C(C)C)C2=O)nn1 (centres undefined) was read as m5-HT2A agonist inactive, MC4R ag barr inactive, MC4R antag cAMP inactive and GAA850 FXN act inactive.
COc1ccc(OCCCC(=O)Nc2nc(C)c(C(C)=O)s2)cc1 was read as m5-HT2A agonist inactive, MC4R ag barr inactive, MC4R antag cAMP inactive, AHR activator inactive and GAA850 FXN act inactive.
For CCOC(=O)C1=CCN(S(=O)(=O)c2ccc(C)cc2)C1c1cccc2ccccc12 (centres undefined) the results were m5-HT2A agonist inactive.
`O=c1cnn(-c2ccccc2)c(-c2ccccc2)c1` gave m5-HT2A agonist inactive, MC4R ag barr inactive, MC4R antag cAMP inactive, AHR activator 50 and GAA850 FXN act inactive.
`COc1ccccc1C#CC1=CC(=O)C[C@H](c2ccc(F)cc2)C1` gave m5-HT2A agonist inactive, MC4R ag barr inactive, MC4R antag cAMP inactive and GAA850 FXN act inactive.
`CCN(CC(=O)Nc1ccc(N2CCOCC2)cc1)C(=O)Cc1ccccc1` gave m5-HT2A agonist inactive, MC4R ag barr inactive, MC4R antag cAMP inactive, AHR activator inactive and GAA850 FXN act inactive.
COc1cc(/C=N/NC(=O)c2cc3ccccc3[nH]2)ccc1O was read as m5-HT2A agonist inactive, MC4R ag barr inactive, MC4R antag cAMP inactive, AHR activator 52.9 and GAA850 FXN act inactive.
Screening COCCCNC(=O)C[C@@H]1C[C@@]2(C(=O)OC)CCCCC=C2N(Cc2ccco2)C1=O returned m5-HT2A agonist inactive.
CCOC(=O)c1c(NC(=O)Cn2nnc3ccccc32)sc2c1CCC(C)C2 (centres undefined) was read as m5-HT2A agonist inactive, MC4R ag barr inactive, MC4R antag cAMP inactive, AHR activator 62.7 and GAA850 FXN act inactive.
For O=C(CCl)Nc1c(C(=O)Nc2ccc3c(c2)OCCO3)oc2ccccc12 the results were m5-HT2A agonist inactive, MC4R ag barr inactive, MC4R antag cAMP inactive, AHR activator inactive and GAA850 FXN act inactive.
CCCCC[C@@H]1C=C(C(=O)O)[C@H](c2ccc(OC)c(OC)c2)N1S(=O)(=O)c1ccc(C)cc1 was read as m5-HT2A agonist inactive, MC4R ag barr inactive, MC4R antag cAMP inactive, AHR activator inactive and GAA850 FXN act inactive.
`Cc1cccc(/C(N)=N/OC(=O)c2cccc3ccccc23)c1` gave m5-HT2A agonist inactive, MC4R ag barr inactive, MC4R antag cAMP inactive, AHR activator 73.2 and GAA850 FXN act inactive.
